This is an account of results in paper PMC8148065 (Acta Pharmaceutica Sinica. B, 2020).

Data set [1] has as its target T1, recombinant HMGCR protein (Homo sapiens, UniProt P04035).
T1 sequence (P04035 426-888 limits assumed): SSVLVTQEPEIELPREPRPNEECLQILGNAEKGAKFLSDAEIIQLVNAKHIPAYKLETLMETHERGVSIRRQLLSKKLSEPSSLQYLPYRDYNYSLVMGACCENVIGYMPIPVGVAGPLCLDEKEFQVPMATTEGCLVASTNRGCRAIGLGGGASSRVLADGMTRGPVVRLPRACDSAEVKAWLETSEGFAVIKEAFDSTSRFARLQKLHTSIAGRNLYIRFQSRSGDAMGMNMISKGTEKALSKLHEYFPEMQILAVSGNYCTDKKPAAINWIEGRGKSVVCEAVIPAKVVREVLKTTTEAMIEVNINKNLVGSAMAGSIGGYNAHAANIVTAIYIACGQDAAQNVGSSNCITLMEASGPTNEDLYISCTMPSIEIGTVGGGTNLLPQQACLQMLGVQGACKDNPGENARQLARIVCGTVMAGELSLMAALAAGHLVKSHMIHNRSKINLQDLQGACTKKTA
Put plainly: HMG-CoA reductase activity assay. It is filed as biochemical.

Data set [2] concerns the target T2, HMGCR (Homo sapiens, UniProt P04035).
T2 sequence (P04035 1-888): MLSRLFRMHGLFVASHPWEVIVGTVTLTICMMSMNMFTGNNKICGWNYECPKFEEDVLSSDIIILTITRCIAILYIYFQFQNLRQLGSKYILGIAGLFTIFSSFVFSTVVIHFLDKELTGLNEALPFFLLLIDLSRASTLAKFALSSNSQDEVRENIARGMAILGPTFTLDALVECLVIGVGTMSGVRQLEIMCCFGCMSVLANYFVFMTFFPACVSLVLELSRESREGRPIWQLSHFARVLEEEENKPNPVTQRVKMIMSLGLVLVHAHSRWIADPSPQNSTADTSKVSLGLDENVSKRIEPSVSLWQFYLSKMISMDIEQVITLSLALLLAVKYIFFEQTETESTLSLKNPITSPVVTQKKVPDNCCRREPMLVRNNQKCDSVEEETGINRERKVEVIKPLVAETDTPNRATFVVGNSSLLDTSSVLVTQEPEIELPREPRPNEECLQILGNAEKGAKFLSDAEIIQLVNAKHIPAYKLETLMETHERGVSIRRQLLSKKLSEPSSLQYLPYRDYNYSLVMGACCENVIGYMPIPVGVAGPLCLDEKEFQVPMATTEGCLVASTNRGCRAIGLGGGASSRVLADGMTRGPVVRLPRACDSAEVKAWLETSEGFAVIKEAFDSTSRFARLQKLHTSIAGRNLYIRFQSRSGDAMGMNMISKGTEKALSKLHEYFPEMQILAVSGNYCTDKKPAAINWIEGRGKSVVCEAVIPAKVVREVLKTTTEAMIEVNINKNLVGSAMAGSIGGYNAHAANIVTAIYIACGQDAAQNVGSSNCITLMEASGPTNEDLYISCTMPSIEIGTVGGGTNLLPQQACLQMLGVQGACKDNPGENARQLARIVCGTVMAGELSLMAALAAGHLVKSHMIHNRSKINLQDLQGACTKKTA
Description: Western blot of HMGCR level in HepG2 cells. It is filed as cell-based.

Data set [3] in a line: In vitro metabolic stability in mouse liver microsomes. It is filed as in vitro ADME. Conditions: for half-life at 1 μmol/L: pH 7.4. Put shortly:
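Mouse liver microsomes (0.5 mg/mL) were incubated with the test compound (1 μmol/L) and an NADPH regeneration system in phosphate buffer (1.0 mmol/L EDTA), pH 7.4. The reaction was started with NADPH and quenched at 5, 15, 30 and 45 min with acetonitrile plus internal standard. Samples were centrifuged, diluted in water and quantified by LC–MS/MS. t1/2 and CLint are means of duplicates.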

Data set [4] has as its system MFD-induced hypercholesterolemia. Description: MFD-induced mouse model of hypercholesterolemia. The class given is in vivo, C57BL/6 mice. Conditions: MFD mice. Put shortly: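 Male C57BL/6 mice (20–24 g) were fed medium-fat diet (12% fat, 0.5% sodium cholate, 1.25% cholesterol) with 3 weeks' induction. Survival, body weight and food intake were logged weekly. Sixteen hours post-dose, retro-orbital serum TC, LDL-C and TG were measured on an automated analyser (one-way ANOVA, mean ± SD).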

For data set [5], the target named is T3, HMGCR (Mus musculus, UniProt Q01237).
T3 sequence (Q01237 1-887): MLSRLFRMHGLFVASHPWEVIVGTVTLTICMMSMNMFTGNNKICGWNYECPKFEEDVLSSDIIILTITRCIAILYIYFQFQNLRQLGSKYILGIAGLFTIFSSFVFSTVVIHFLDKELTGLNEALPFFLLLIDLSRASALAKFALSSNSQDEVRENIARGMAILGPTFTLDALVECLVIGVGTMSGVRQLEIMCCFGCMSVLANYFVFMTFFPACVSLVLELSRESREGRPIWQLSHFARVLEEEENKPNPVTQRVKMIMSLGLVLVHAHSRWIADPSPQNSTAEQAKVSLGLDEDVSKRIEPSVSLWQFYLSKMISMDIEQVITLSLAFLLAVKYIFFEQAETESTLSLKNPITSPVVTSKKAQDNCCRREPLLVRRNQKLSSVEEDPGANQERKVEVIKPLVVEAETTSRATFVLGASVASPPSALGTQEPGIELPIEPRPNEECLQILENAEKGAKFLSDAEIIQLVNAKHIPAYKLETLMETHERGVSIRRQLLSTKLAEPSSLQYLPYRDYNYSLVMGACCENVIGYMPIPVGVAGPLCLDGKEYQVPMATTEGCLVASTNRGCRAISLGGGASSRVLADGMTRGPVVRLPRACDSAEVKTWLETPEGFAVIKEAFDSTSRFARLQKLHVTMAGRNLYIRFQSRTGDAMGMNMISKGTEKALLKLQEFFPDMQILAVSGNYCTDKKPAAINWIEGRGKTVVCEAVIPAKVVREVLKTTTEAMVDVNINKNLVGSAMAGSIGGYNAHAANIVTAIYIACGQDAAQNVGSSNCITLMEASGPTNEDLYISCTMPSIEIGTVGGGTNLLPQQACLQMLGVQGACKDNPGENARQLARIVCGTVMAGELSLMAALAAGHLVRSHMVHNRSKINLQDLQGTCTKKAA
Description: Hepatic HMGCR level by Western blot in MFD-fed mice. As to conditions: 20 mg/kg p.o. once daily 5 weeks, 16 h after final gavage. The class given is in vivo, C57BL/6 mice.

Data set [6] is described as follows: Chemical stability in saline. It is filed as physicochemical. Conditions: pH 7.4, 37 °C, 24 h.
For data set [7] the following is noted: previously reported in mice ref 53; cited from earlier work.

“Also recorded” adds a separate entry of the source.

Take `Cc1ncsc1-c1ccc(CNC(=O)[C@@H]2C[C@@H](O)CN2C(=O)[C@@H](NC(=O)CCCCCCCCCCNC(=O)O[C@H]2C[C@@H](C)C=C3C=C[C@H](C)[C@H](CC[C@@H]4C[C@@H](O)CC(=O)O4)[C@H]32)C(C)(C)C)cc1` [Compound 21b, (1S,3R,7S,8S,8aR)-8-(2-((2R,4R)-4-Hydroxy-6-oxotetrahydro-2H-pyran-2-yl)ethyl)-3,7-dimethyl-1,2,3,7,8,8a-hexahydronaphthalen-1-yl (11-(((S)-1-((2S,4R)-4-hydroxy-2-((4-(4-methylthiazol-5-yl)benzyl)carbamoyl)pyrrolidin-1-yl)-3,3-dimethyl-1-oxobutan-2-yl)amino)-11-oxoundecyl)carbamate]: the IC50 (in general, the point on the concentration scale where inhibition reaches its midpoint) in data set [1] came to 1320 nM. For the same compound, on HMGCR [2] (HepG2, read-out: maximum degradation (Dmax)), the Dmax – broadly, the largest share of the target that was removed – at 1 µM came out at 56%. In data set [3] (mouse, liver microsomes), the half-life (usually the time needed for the level to fall by half in the phase considered) at 1 μmol/L worked out at 4.18 min. In addition, the CLint scaled (usually a measure of how fast metabolising enzymes remove a compound, apart from limits set by blood flow) at 1 μmol/L in data set [3] (mouse, liver microsomes, pH 7.4, CLint (mL/min/kg), mouse liver microsomes, mean of duplicate) was 416 mL/min/kg. Moreover, in data set [4] (20 mg/kg p.o. once daily, 5 weeks), the “Serum total cholesterol (TC), LDL-C and triglyceride (TG)” value was “moderate decrease”. Also, the “Serum TC and cholesteryl esters” value in data set [4] (60 mg/kg p.o. once daily, 5 weeks) is on record as “significantly reduced to lower levels”. In addition, in data set [4] (20 or 60 mg/kg p.o. once daily, 5 weeks), the “Hepatic TC and TG” value is “reduced hepatic TC and TG in a dose-dependent manner”. In addition, in data set [4] (oral once a day for 5 weeks), the “Tolerability (body weight and food intake)” value was “well tolerated; also recorded: no apparent change of body weight and food intake”. The “Steatosis and lipid deposition in liver sections (H&E, oil red O)” value in data set [4] (p.o. once daily, 5 weeks) is “ameliorated MFD-induced steatosis and lipid deposition”. Moreover, the “Hepatic HMGCR level” value at HMGCR [5] was “robust HMGCR degradation”.
Consider `C[C@H]1C=C2C=C[C@H](C)[C@H](CC[C@@H]3C[C@@H](O)CC(=O)O3)[C@H]2[C@@H](OC(=O)NCCOCCOCCNc2cccc3c2C(=O)N(C2CCC(=O)NC2=O)C3=O)C1` (stereo partly drawn) [Compound 16b, (1S,3R,7S,8S,8aR)-8-(2-((2R,4R)-4-Hydroxy-6-oxotetrahydro-2H-pyran-2-yl)ethyl)-3,7-dimethyl-1,2,3,7,8,8a-hexahydronaphthalen-1-yl (2-(2-(2-((2-(2,6-dioxopiperidin-3-yl)-1,3-dioxoisoindolin-4-yl)amino)ethoxy)ethoxy)ethyl)carbamate], for which the IC50 in data set [1] is 1880 nM. In addition, in data set [6], the “Chemical stability (decomposition)” value is listed as “over half decomposition”.
Regarding `C[C@H]1C=C2C=C[C@H](C)[C@H](CC[C@@H]3C[C@@H](O)CC(=O)O3)[C@H]2[C@@H](OC(=O)NCCCOCCOCCOCCCNc2cccc3c2C(=O)N(C2CCC(=O)NC2=O)C3=O)C1` (stereo partly drawn) [Compound 16a, (1S,3R,7S,8S,8aR)-8-(2-((2R,4R)-4-Hydroxy-6-oxotetrahydro-2H-pyran-2-yl)ethyl)-3,7-dimethyl-1,2,3,7,8,8a-hexahydronaphthalen-1-yl (3-(2-(2-(3-((2-(2,6-dioxopiperidin-3-yl)-1,3-dioxoisoindolin-4-yl)amino)propoxy)ethoxy)ethoxy)propyl)carbamate], in data set [1], the IC50 was determined as 1250 nM.
As to `Cc1ncsc1-c1ccc(CNC(=O)[C@@H]2C[C@@H](O)CN2C(=O)[C@@H](NC(=O)CCCCCCCNC(=O)O[C@H]2C[C@@H](C)C=C3C=C[C@H](C)[C@H](CC[C@@H]4C[C@@H](O)CC(=O)O4)[C@H]32)C(C)(C)C)cc1` [Compound 21a, (1S,3R,7S,8S,8aR)-8-(2-((2R,4R)-4-Hydroxy-6-oxotetrahydro-2H-pyran-2-yl)ethyl)-3,7-dimethyl-1,2,3,7,8,8a-hexahydronaphthalen-1-yl (8-(((S)-1-((2S,4R)-4-hydroxy-2-((4-(4-methylthiazol-5-yl)benzyl)carbamoyl)pyrrolidin-1-yl)-3,3-dimethyl-1-oxobutan-2-yl)amino)-8-oxooctyl)carbamate], in data set [1], the IC50 stood at 1560 nM.
Turning to `CC[C@H](C)C(=O)O[C@H]1C[C@@H](C)C=C2C=C[C@H](C)[C@H](CC[C@@H](O)C[C@@H](O)CC(=O)O)[C@H]21` [lovastatin acid], in data set [7], the Tmax (in general, the time from dosing to the highest level) is 90 min.
For `CC[C@H](C)C(=O)O[C@H]1C[C@@H](C)C=C2C=C[C@H](C)[C@H](CC[C@@H]3C[C@@H](O)CC(=O)O3)[C@H]21` [Lovastatin, lovastatin, reference compound], at HMGCR [2] (HepG2 cells, range of concentrations (0.1, 1, 3, 10 μmol/L), 16 h), the “Effect on HMGCR expression” value is listed as “remarkably upregulated HMGCR in a dose-dependent manner”. Further, in data set [3] (mouse liver microsomes, mean of duplicate), the “CLint” value worked out at 7516 mL/min/kg. In addition, the half-life at 1 μmol/L in data set [3] (mouse, liver microsomes) was 0.73 min. Also, the “Hepatic HMGCR level” value on HMGCR [5] is listed as “retained high HMGCR level”. Moreover, in data set [7], the Tmax was 120 min.
As to `C[C@H]1C=C2C=C[C@H](C)[C@H](CC[C@@H]3C[C@@H](O)CC(=O)O3)[C@H]2[C@@H](OC(=O)NCCCNc2cccc3c2C(=O)N(C2CCC(=O)NC2=O)C3=O)C1` (stereo partly drawn) [Compound 16c, (1S,3R,7S,8S,8aR)-8-(2-((2R,4R)-4-Hydroxy-6-oxotetrahydro-2H-pyran-2-yl)ethyl)-3,7-dimethyl-1,2,3,7,8,8a-hexahydronaphthalen-1-yl (3-((2-(2,6-dioxopiperidin-3-yl)-1,3-dioxoisoindolin-4-yl)amino)propyl)carbamate], in data set [1], the IC50 came out at 2490 nM.
